Reference: ChEMBL document CHEMBL1154279, “Cytotoxic compounds from the stems of Cinnamomum tenuifolium” (J Nat Prod, 2009)

How the values were obtained:
DU-145 = assay: Cytotoxicity against human DU145 cells after 72 hrs by XTT assay; assay type: functional, cell-based; settings: DU-145, 24 h, in the assay text read “after 24 hrs” for “after 72 hrs”
LNCaP = assay: Cytotoxicity against human LNCAP cells after 72 hrs by XTT assay; assay type: functional, cell-based; settings: 24 h, in the assay text read “after 24 hrs” for “after 72 hrs”
In short: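 Prostate cancer cells in RPMI-1640 with 10% FBS, 37 °C, 5% CO2, grown to 70–80% confluence and treated at 0.1–100 µM for 24, 48 and 72 h. XTT labeling for 4 h at 37 °C, absorbance 450 nm (reference 650 nm) against control wells. IC50 derived from the mean of eight wells; taxol and cisplatin served as positive controls.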

Row | Compound | IC50 (DU-145) | IC50 (LNCaP)
1 | C=C1OC(=O)/C(=C\CCCCCCCCCCCCCCCCCCCCCCCCCC)[C@@H]1O [TENUIFOLIDE A] | 211 µM | 450 µM
2 | C=C1C=C(C(CCCCCCCCCCCCCCCCCCC)OC)C(=O)O1 (configuration not stated) [TENUIFOLIDE B] | 246 µM | 22.2 µM
3 | C=C1OC(=O)/C(=C/CCCCCCCCCCCCCCCCCCCCCCCCCC)[C@@H]1O [ISOTENUIFOLIDE] | 84.1 µM | 42.7 µM
4 | CC(=O)O[C@H]1C(=O)[C@@]2(C)[C@H]([C@H](OC(=O)c3ccccc3)[C@]3(O)C[C@H](OC(=O)[C@H](O)[C@@H](NC(=O)c4ccccc4)c4ccccc4)C(C)=C1C3(C)C)[C@]1(OC(C)=O)CO[C@@H]1C[C@@H]2O [PACLITAXEL] |  | 6.32 µM
